Activity calls are given as the source filed them.

A short description of data set [1]: AUC (0 to t) in beagle dog at 2 mg/kg, iv by LC-MS/MS analysis. The format is ADME, organism-based, Canis lupus familiaris. Particulars: in vivo. The gist of the method:
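Non-compartmental PK. Male SD rats 190-210 g, mice and beagle dogs acclimatized one week, fasted 12 h with water, split into iv and po groups (mice 48, rats 6, dogs 6). iv 3/3/2 mg/kg (mice/rats/dogs); po 10/20/10 mg/kg; vehicle DMSO in 5% glucose water. Blood at 2 or 5 to 720 min; plasma protein-precipitated with methanol, caffeine internal standard, LC-MS/MS.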

The nature of data set [2]: MRT (0 to t) in beagle dog at 10 mg/kg, po by LC-MS/MS analysis. Particulars: in vivo. The format is ADME, organism-based, Canis lupus familiaris.
Data set [3] concerns MV4-11. The data set is described as follows: Antitumor activity against human MV4-11 cells xenografted in nu/nu mouse assessed as tumor growth inhibition at 10 to 30 mg/kg, po administered via gavage for 2 weeks measured every day during compound dosing. The data set is classed as functional, organism-based. The gist of the method:
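Female nu/nu mice, five weeks old, implanted subcutaneously in the right flank with 5 million MV4-11 cells in PBS/Matrigel 1:1. Daily oral gavage in 0.5% methylcellulose/0.4% Tween80 started at tumor volume 200–400 mm³, 10, 20 or 30 mg/kg/day or vehicle, 5 mice per group. Tumor volume (W²×L)/2 and body weight measured daily; mean ± SEM.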
A general note: Xenograft models place foreign cells or tissue in a host animal.

The test system of data set [4] is Serine/threonine-protein kinase B-raf (Homo sapiens), P15056 [V600E]. The data set can be described thus: Binding affinity to human partial length BRAF V600E mutant (S429 to E741 residues) expressed in mammalian expression system assessed as remaining unbound target protein level at 1000 nM by Kinomescan method relative to control. The gist of the method:
(§1)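 KINOMEscan competition-binding profiling across the panel of 468 kinases and mutants, with inhibitor tested at 1 μM. Binding is expressed as percent of control, with DMSO as the reference control.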

Data set [5] has as its target Mitotic checkpoint serine/threonine-protein kinase BUB1 (Homo sapiens) (UniProt O43683). The data set is described as follows: Binding affinity to wild-type human partial length BUB1 (Q724 to K1085 residues) expressed in mammalian expression system assessed as remaining unbound target protein level at 1000 nM by Kinomescan method relative to control. The procedure, abridged:
(§2)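 Profiled in a KINOMEscan binding panel with the inhibitor at a single concentration of 1 μM. Binding to each kinase was read out as percent of control, relative to a DMSO control. Strong binders were defined as those with a percent control value below 1.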

The target of data set [6] is Calcium/calmodulin-dependent protein kinase type II subunit alpha (Homo sapiens) (UniProt Q9UQM7). The data set can be described thus: Binding affinity to wild-type human partial length CAMK2A (M1 to K328 residues) expressed in bacterial expression system assessed as remaining unbound target protein level at 1000 nM by Kinomescan method relative to control. The gist of the method:
as §2

The target in data set [7] is Dual specificity protein kinase CLK4 (Homo sapiens) (UniProt Q9HAZ1). The data set can be described thus: Binding affinity to wild-type human partial length CLK4 (R135 to K481 residues) expressed in bacterial expression system assessed as remaining unbound target protein level at 1000 nM by Kinomescan method relative to control. The gist of the method:
(§3)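 KINOMEscan competition binding profile across a panel of 468 kinases and mutants, with the inhibitor tested at a single concentration of 1 μM. Binding is reported as percent of control, meaning signal relative to a DMSO control.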

The target in data set [8] is Dual specificity tyrosine-phosphorylation-regulated kinase 1A (Homo sapiens) (UniProt Q13627). The data set is described as follows: Binding affinity to wild-type human partial length DYRK1A (H129 to S509 residues) expressed in mammalian expression system assessed as remaining unbound target protein level at 1000 nM by Kinomescan method relative to control. The gist of the method:
(§4)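 KINOMEscan binding panel of 468 kinases/mutants. Inhibitor was tested at a single concentration of 1 μM. Binding is reported as percent of control, defined relative to a DMSO control.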

Data set [9] deals with Fibroblast growth factor receptor 4 (Homo sapiens) (UniProt P22455). The data set is described as follows: Binding affinity to wild-type human partial length FGFR4 (G402 to E713 residues) expressed in bacterial expression system assessed as remaining unbound target protein level at 1000 nM by Kinomescan method relative to control.
Fibroblast growth factor receptor 4 (Homo sapiens), sequence (P22455 22-802 limits assumed): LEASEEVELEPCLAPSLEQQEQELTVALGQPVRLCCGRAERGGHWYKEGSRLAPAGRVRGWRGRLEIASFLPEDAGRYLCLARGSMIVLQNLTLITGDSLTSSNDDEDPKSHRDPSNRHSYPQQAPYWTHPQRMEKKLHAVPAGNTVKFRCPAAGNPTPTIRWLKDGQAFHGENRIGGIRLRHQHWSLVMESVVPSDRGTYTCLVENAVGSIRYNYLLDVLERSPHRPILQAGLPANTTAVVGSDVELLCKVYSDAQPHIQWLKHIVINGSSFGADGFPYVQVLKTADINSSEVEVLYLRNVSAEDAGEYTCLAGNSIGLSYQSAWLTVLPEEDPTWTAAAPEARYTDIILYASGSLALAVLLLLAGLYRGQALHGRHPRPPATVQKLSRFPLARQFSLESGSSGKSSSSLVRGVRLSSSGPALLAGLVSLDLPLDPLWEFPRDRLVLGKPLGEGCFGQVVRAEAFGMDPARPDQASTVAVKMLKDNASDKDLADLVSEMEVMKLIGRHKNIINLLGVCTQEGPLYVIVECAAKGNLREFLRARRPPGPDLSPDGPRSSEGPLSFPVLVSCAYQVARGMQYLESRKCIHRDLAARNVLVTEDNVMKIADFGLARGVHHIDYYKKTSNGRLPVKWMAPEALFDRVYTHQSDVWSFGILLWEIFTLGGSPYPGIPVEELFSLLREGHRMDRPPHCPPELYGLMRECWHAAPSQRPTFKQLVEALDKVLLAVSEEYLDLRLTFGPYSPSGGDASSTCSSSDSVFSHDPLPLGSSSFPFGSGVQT
Data set [10] deals with Serine/threonine-protein kinase MARK1 (Homo sapiens) (UniProt Q9P0L2). The data set can be described thus: Binding affinity to wild-type human partial length MARK1 (Q30 to T341 residues) expressed in bacterial expression system assessed as remaining unbound target protein level at 1000 nM by Kinomescan method relative to control. The procedure, abridged: as §4
Serine/threonine-protein kinase MARK1 (Homo sapiens), sequence (Q9P0L2 whole entry, looked up, the tested form may be a part): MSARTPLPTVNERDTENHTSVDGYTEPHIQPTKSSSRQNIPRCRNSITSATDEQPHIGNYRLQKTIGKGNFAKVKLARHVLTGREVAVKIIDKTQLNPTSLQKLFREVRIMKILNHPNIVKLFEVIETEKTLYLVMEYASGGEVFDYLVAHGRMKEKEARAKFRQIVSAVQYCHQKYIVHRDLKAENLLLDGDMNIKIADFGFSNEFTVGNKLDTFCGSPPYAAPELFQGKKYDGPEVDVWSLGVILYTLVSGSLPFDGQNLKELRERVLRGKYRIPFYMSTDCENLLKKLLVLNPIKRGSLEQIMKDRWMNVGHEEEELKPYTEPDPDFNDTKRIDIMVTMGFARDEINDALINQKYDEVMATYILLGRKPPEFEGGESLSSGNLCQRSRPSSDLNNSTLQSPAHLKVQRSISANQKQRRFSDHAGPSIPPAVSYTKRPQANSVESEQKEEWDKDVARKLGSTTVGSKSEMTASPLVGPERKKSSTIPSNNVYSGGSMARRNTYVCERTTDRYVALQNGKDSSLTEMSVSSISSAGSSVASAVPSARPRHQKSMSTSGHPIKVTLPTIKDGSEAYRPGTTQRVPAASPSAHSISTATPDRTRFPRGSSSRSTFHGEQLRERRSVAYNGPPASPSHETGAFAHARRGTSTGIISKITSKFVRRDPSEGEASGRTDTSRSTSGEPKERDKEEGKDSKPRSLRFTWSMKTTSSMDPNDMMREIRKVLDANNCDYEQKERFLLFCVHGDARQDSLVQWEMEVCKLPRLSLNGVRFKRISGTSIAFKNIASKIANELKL
Data set [11] addresses Serine/threonine-protein kinase PAK 1 (Homo sapiens) (UniProt Q13153). The data set can be described thus: Binding affinity to wild-type human partial length PAK1 (S149 to H545 residues) expressed in bacterial expression system assessed as remaining unbound target protein level at 1000 nM by Kinomescan method relative to control.
Data set [12] concerns Phosphatidylinositol 4,5-bisphosphate 3-kinase catalytic subunit alpha isoform (Homo sapiens), P42336 [H1047Y]. The data set can be described thus: Binding affinity to human partial length PIK3CA H1047Y mutant (R108 to N1068 residues) expressed in mammalian expression system assessed as remaining unbound target protein level at 1000 nM by Kinomescan method relative to control. The gist of the method: as §1

In data set [13] the target is Phosphatidylinositol 4-phosphate 5-kinase type-1 alpha (Homo sapiens) (UniProt Q99755). The data set is described as follows: Binding affinity to wild-type human full length PIP5K1A (M1 to H562 residues) expressed in bacterial expression system assessed as remaining unbound target protein level at 1000 nM by Kinomescan method relative to control. The procedure, abridged: as §2
Phosphatidylinositol 4-phosphate 5-kinase type-1 alpha (Homo sapiens), sequence (Q99755 whole entry, the tested form may be a part): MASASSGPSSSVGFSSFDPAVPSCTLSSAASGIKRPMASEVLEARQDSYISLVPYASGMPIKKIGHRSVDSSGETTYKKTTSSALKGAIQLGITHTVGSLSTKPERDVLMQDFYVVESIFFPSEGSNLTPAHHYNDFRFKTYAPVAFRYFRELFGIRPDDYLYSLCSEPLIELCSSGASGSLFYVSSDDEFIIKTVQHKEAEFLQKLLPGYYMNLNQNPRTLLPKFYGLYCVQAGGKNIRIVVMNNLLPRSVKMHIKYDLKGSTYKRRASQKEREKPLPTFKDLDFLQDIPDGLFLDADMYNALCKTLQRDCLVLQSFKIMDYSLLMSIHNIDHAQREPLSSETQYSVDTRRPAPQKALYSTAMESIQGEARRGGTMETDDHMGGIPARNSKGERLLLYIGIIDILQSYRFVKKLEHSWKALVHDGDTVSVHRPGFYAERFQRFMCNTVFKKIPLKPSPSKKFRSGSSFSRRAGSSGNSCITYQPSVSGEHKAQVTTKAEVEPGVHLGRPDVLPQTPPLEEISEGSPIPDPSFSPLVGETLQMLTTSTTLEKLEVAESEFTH

The target of data set [14] is Protein kinase C delta type (Homo sapiens) (UniProt Q05655). The data set can be described thus: Binding affinity to wild-type human partial length PRKCD (Q328 to D676 residues) expressed in bacterial expression system assessed as remaining unbound target protein level at 1000 nM by Kinomescan method relative to control.
Protein kinase C delta type (Homo sapiens), sequence (Q05655 whole entry, looked up, the tested form may be a part): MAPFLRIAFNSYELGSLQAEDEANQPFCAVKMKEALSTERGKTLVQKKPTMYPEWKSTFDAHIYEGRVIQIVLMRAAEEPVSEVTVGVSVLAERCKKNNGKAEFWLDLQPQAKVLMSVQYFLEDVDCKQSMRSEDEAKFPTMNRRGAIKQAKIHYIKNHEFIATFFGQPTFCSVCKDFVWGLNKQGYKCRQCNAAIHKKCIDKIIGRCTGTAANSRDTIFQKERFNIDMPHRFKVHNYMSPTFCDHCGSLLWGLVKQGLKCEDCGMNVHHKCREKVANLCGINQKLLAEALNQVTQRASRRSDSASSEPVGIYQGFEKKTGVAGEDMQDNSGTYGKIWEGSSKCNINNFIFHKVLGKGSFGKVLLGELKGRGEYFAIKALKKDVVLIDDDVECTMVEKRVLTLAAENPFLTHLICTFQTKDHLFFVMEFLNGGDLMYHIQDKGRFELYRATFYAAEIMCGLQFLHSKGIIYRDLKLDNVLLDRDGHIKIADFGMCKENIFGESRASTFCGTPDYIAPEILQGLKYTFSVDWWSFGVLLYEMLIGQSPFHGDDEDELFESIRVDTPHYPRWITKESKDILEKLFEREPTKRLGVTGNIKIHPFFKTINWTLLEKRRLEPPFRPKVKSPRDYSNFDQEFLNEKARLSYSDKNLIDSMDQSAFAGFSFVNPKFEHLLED
For data set [15], the target named is Serine/threonine-protein kinase SIK2 (Homo sapiens) (UniProt Q9H0K1). The data set can be described thus: Binding affinity to wild-type human full length SIK2 (M1 to N926 residues) expressed in bacterial expression system assessed as remaining unbound target protein level at 1000 nM by Kinomescan method relative to control. The procedure, abridged:
as §2

Data set [16] deals with Serine/threonine-protein kinase TBK1 (Homo sapiens) (UniProt Q9UHD2). The data set is described as follows: Binding affinity to wild-type human full length TBK1 (M1 to L729 residues) expressed in mammalian expression system assessed as remaining unbound target protein level at 1000 nM by Kinomescan method relative to control. The procedure, abridged:
as §3

Data set [17] concerns the target Dual specificity testis-specific protein kinase 1 (Homo sapiens) (UniProt Q15569). The data set can be described thus: Binding affinity to wild-type human full length TESK1 (R37 to S626 residues) expressed in bacterial expression system assessed as remaining unbound target protein level at 1000 nM by Kinomescan method relative to control. The procedure, abridged: as §2

Data set [18] has as its target Serine/threonine-protein kinase tousled-like 1 (Homo sapiens) (UniProt Q9UKI8). The data set can be described thus: Binding affinity to wild-type human partial length TLK1 (K447 to A754 residues) expressed in bacterial expression system assessed as remaining unbound target protein level at 1000 nM by Kinomescan method relative to control.
The target in data set [19] is Non-receptor tyrosine-protein kinase TNK1 (Homo sapiens) (UniProt Q13470). The data set can be described thus: Binding affinity to wild-type human full length TNK1 (M1 to P661 residues) expressed in bacterial expression system assessed as remaining unbound target protein level at 1000 nM by Kinomescan method relative to control. The procedure, abridged: as §3

Serine/threonine-protein kinase PAK 1 (Homo sapiens), sequence (Q13153 whole entry, the tested form may be a part, canonical isoform): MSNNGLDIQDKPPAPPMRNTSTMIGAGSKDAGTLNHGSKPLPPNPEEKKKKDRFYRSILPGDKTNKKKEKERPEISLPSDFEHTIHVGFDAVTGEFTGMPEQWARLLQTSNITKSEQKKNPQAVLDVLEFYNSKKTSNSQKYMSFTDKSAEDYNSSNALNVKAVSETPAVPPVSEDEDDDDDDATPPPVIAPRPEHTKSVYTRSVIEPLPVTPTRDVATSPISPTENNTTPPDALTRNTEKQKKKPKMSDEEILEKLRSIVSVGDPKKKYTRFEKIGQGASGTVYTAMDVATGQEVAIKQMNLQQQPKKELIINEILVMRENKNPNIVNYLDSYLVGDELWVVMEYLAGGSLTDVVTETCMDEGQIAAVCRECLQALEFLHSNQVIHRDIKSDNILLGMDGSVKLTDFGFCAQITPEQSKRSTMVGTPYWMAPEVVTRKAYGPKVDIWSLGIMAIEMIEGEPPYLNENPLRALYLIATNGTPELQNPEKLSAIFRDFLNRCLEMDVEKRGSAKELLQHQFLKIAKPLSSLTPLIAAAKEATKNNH
Dual specificity protein kinase CLK4 (Homo sapiens), sequence (Q9HAZ1 whole entry, looked up, the tested form may be a part): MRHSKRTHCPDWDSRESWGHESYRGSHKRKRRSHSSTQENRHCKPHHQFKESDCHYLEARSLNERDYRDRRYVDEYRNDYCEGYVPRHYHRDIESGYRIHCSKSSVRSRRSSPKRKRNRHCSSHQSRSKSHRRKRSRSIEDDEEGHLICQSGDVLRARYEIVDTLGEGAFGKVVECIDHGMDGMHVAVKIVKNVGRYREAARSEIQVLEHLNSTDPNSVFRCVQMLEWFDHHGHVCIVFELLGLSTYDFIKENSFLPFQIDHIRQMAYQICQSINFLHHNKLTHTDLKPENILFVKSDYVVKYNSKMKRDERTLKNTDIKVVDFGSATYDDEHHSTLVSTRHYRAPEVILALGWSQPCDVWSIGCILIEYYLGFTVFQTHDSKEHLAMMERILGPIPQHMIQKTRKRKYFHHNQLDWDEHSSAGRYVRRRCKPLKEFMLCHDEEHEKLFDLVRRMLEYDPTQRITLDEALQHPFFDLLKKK
Serine/threonine-protein kinase SIK2 (Homo sapiens), sequence (Q9H0K1 whole entry, looked up, the tested form may be a part): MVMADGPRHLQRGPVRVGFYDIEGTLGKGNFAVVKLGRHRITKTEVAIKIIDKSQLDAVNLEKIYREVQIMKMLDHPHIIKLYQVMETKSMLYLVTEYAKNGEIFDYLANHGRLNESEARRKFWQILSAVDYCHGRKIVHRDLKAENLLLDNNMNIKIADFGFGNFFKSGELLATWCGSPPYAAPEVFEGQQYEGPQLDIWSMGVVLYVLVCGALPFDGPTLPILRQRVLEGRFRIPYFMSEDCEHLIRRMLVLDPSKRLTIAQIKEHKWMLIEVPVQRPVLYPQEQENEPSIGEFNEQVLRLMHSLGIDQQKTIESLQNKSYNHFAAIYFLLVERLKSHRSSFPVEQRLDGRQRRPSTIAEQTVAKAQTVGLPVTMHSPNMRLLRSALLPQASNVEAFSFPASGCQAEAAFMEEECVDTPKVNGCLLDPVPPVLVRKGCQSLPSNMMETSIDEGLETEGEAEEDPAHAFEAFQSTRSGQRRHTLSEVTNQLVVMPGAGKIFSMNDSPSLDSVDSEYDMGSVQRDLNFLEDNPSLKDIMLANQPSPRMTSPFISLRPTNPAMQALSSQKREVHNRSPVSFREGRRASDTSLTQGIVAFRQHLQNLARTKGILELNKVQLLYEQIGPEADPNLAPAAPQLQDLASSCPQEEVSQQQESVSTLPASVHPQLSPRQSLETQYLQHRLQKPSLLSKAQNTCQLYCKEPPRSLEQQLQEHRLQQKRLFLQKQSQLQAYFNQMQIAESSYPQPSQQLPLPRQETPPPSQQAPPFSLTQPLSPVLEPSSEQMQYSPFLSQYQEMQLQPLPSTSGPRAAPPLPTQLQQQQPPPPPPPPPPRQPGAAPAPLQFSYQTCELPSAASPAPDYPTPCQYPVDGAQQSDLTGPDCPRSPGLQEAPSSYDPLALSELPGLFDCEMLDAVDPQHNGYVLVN

As for `COCCN[C@H]1CC[C@H](Nc2cc(-c3csc(NCC4(C#N)CCOCC4)n3)c(Cl)cn2)CC1`, the AUC(0-t) in [1] came out at 2010 ng·h/mL. Besides, the MRT last in [2] is 3.59 h. For the same molecule, the TGI entry in data set [3] was “Active”. The Activity is 91% in data set [4]; 96% in data set [5]; 100% in data set [6]; 9.2% in [7]; 0.3% in data set [8]; 100% in data set [9]. Further, the Activity in data set [10] worked out at 91%; in data set [11] it was 100%; in data set [12] it was 54%; in data set [13] it was 100%; in data set [14] it was 91%; in data set [15] it was 100%. Moreover, the Activity in data set [16] turned out to be 86%; in data set [17], 92%; in data set [18] it was 81%; in data set [19] it was 56%.

What is called AUC(0-t) is the area under the concentration-time curve up to a stated or last time point. Higher therefore signals high exposure. By MRT last is commonly meant a mean duration of stay, worked out from the concentration-time curve.

For the origin of these results see ChEMBL document CHEMBL4261600 (Eur J Med Chem, 2018).
